# Screens: PubChem BioAssay, several laboratories
# TAAR1 agonist: agonists of human TAAR1. activation, % at 3 µM. hit rate 0.99% among 360,000. CHO RD-HGA16 TAAR1, Fluo-8 calcium fluorescence; vehicle wells 0%, saturating PEA agonist 100%. AID 624467;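 active = activation above the mean activation of all test compounds in the run plus 3 SD, cut at about 38% in these data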
# Target sequence (Q96RJ0 whole entry, looked up): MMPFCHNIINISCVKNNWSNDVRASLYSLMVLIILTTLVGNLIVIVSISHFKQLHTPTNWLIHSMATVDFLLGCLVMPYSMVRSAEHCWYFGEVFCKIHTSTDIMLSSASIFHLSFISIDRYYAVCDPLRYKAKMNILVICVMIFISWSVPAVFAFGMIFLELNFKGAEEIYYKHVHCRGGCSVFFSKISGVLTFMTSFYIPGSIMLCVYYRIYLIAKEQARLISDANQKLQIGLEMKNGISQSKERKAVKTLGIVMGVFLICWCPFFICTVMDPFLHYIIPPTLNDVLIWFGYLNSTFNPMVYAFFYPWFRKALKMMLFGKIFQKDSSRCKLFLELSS
#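 Test system: RD-HGA16 (CHO) cells co-expressing Gα16 and hTAAR1 / Benchmarks: DMSO vehicle as 0%, PEA at EC100 as 100% / Repeats: no replicates (n 1) / Measure: % activation from peak over basal fluorescence ratio, DMSO-to-PEA scaled / Timing: 17-24 h plating, Fluo-8 75 min 37 °C, 30 min RT / Technique: kinetic Fluo-8 calcium fluorescence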
# CRFR2-BP antag: blocks CRF-induced signaling of the CRF-BP/CRF-R2 complex; inhibition, % at 11.8 µM; hit rate 0.59% among 350,000; HEK293 CRF-R2/CRF-BP, CRF-induced calcium fluorescence; AID 588475;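 active = inhibition of the ligand-induced calcium signal above about 50% at the single tested concentration, limit read from the data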
# ANO1 block: blocks the mouse calcium-activated chloride channel TMEM16A; Q8BHY3; HEK293 TMEM16A/YFP iodide influx fluorescence, ionomycin; AID 588511; hit rate 1.2% among 310,000; normalized B-score (activity score, 25-100; higher = stronger inhibition) at 10 µM;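 active = ratio plate-corrected score three or more library SD toward inhibition, starting fluorescence score within five deviations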;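 also: score derived from kinetic fluorescence span divided by baseline fluorescence per well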
# TAAR1 antag: antagonists of human TAAR1; CHO RD-HGA16 TAAR1, Fluo-8 calcium fluorescence, antagonist; inhibition, % at 3 µM; hit rate 1.5% among 360,000;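 active = inhibition above a per-plate cutoff, the mean inhibition of test compounds on that plate plus 3 SD, cut at about 49% in these data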;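 also: 0% = DMSO plus EC80 beta-PEA response and 100% = DMSO alone without agonist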
#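 Test system – hTAAR1-expressing CHO RD-HGA16 cells, Gα16-coupled · Reagent – β-PEA at EC80 concentration, post-compound challenge · Compound dosing – 3 µM, single point · Timing – 140 s kinetic read after compound, 140 s after agonist · Detection – Fluo-8 intracellular calcium dye fluorescence, real-time kinetic reads · Control set – DMSO and EC80 PEA controls · Repeats – n of 1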
# CRFR2-BP ag: agonists of human CRF-binding protein/CRF-R2 receptor complex; activation, % at 13.2 µM; hit rate 0.46% among 350,000; AID 588473; HEK293 CRF-R2/CRF-BP, calcium dye fluorescence (FLIPR); percent of saturating CRF peptide response;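 active = activation of at least 50%, plus an integration ratio under a set limit after plate pattern correction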;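 also: plate controls were neutral control wells without compound for no effect and CRF at EC100 for full effect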
# TMEM16A act: activators or potentiators of mouse TMEM16A chloride channel; Q8BHY3; HEK293 TMEM16A/YFP-H148Q/I152L, iodide quench fluorescence; hits give low values; B-score at 10 µM; hit rate 0.3% among 340,000;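 active = fluorescence-ratio B-score plate-corrected deviation score at least 3 library SD below zero, with starting fluorescence score within 5 deviations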;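 also: channel opened by trigger with iodide after compound preincubation; score built on the fluorescence ratio of max minus min over baseline; more negative score means more quench and so TMEM16A activation or potentiation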
# TMEM16A reconf: re-confirmation of mouse TMEM16A chloride channel inhibitors; shares compounds with ANO1 block; hit rate 39% among 2,300; HEK293 TMEM16A/YFP-H148Q, iodide quench fluorescence; ionomycin added to raise cell calcium; inhibition, % at 10 µM; AID 652189;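 active = mean duplicate percent inhibition, scaled so buffer wells are 0 and the reference blocker 100, over three buffer SD above buffer mean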
# TMEM16A Ca cntr: calcium mobilization counter-screen hit for TMEM16A inhibitor series | shares compounds with ANO1 block | calcium response (% of ionomycin), % at 10 µM | TMEM16A/YFP HEK293, Fluo4 calcium mobilization | hit rate 2% among 2,300;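 active = duplicate-averaged calcium signal over 20% of the ionomycin maximum, relative to buffer baseline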;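 also: each well's signal is peak minus trough fluorescence divided by its pre-addition baseline; 0% = buffer wells and 100% = ionomycin wells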
# Parental YFP cnt: acts in parental YFP-HEK293 cells lacking TMEM16A, counter-screen; YFP ratio F(max-min)/F0 at 10 µM; AID 652233; shares compounds with ANO1 block; 2,300 tested, under 10 active; iodide YFP quench, ionomycin;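 active = yellow fluorescent protein signal ratio exceeding the buffer control mean by over 5 SD of those controls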;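 also: ratio is mean of duplicate wells from kinetic YFP trace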
# ClC-1 inh: rat ClC-1 inhibition, TMEM16A specificity screen; ratio percent, % at 10 µM; shares compounds with ANO1 block; 2,300 tested, under 10 active; CHO ClC-1-YFP, iodide influx fluorescence quench; iodide control reads 0, buffer control 100;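 active = duplicate-mean ratio percent above the mean of iodide-only control wells, which defines zero, plus 5 of their SD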;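 also: higher percent means stronger block of ClC-1 iodide influx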
# * marks the source's active call; other numbers are inactive results; i = inactive; nt = no result shown. Only some compounds are listed: those with a hit (about 3.9% of all), similar ones and a draw of the others.
SMILES,TAAR1 agonist,CRFR2-BP antag,ANO1 block,TAAR1 antag,CRFR2-BP ag,TMEM16A act,TMEM16A reconf,TMEM16A Ca cntr,Parental YFP cnt,ClC-1 inh
O=C(Nc1ccc(Br)cc1)c1cccc(S(=O)(=O)Nc2ccccn2)c1,5,-4,i,11,-3,i,nt,nt,nt,nt
CN(C)S(=O)(=O)c1cccc(NC(=O)CSc2nc3ccccc3[nH]2)c1,10,-8,i,10,1,i,nt,nt,nt,nt
Cc1nonc1NC(=O)CSc1nnnn1-c1ccccc1,0,7,i,-6,1,i,nt,nt,nt,nt
Cc1nccn1CCC(=O)Nc1ccc(Cl)cc1,2,1,i,-2,0,i,nt,nt,nt,nt
CCc1ccc(S(=O)(=O)/N=C2\C=C(Nc3ccc(C(=O)O)cc3)C(=O)c3ccccc32)cc1,9,22,100*,25,0,i,23%*,i,-0.77,-8
CC(C)CCN1C(=O)c2ccc(C(=O)Nc3ccccc3C(=O)O)cc2C1=O,2,8,25*,-45,-1,i,i,i,-1.1,-9
CN(CCOc1ccccc1)CC(=O)Nc1ccc([N+](=O)[O-])cc1Cl,-2,-5,25*,-10,5,i,19%*,i,-1.1,-8
CCNC(=O)CN1c2cccc3cccc(c23)S1(=O)=O,7,7,i,14,0,i,nt,nt,nt,nt
CCOc1cc(S(=O)(=O)NCc2ccccn2)c(C)cc1C,4,nt,100*,12,nt,nt,i,i,-1.2,-6
CCN(CC)c1ccc(C=Nc2cc(C)cc(C)c2)c(O)c1,4,-16,25*,-2,3,-5.2*,i,i,-1.1,-3
COc1ccc2c(c1)cc(C(=O)N/N=C/c1c(O)c(C(=O)O)cc3ccccc13)n2C,2,-21,i,5,22,i,i,i,-1.4,-20
CCCCN=C1CC(C)(C)CC(=O)/C1=C(/O)CCCN1C(=O)c2ccccc2C1=O,-2,-1,i,-17,-6,i,nt,nt,nt,nt
c1ccc2c(c1)OCC(CNc1ncnc3sccc13)O2 (stereo not given),8,-14,25*,30,-3,i,i,i,-1.3,-24
Cn1c2c(c(=O)n(C)c1=O)C(C(F)(F)F)(C(F)(F)F)N=C(c1ccc(Cl)cc1)N2,nt,30,100*,nt,83*,i,42%*,i,-1,-32
Cc1ccc(NCC(=O)Nc2cccc(F)c2)cc1S(=O)(=O)N1CCCCCC1,2,8,100*,15,-4,i,34%*,i,-0.94,-12
O=C(Nc1cc(S(=O)(=O)N2CCCCC2)ccc1O)c1ccccc1NS(=O)(=O)c1ccc(F)cc1,2,8,100*,22,72*,i,68%*,i,-1,-18
O=S(=O)(c1ccc2c(c1)OCCO2)N1CCC(O)(c2ccc(Cl)cc2)CC1,7,-2,100*,3,-3,i,i,i,-1.1,0
COc1ccc(CNCC(O)COc2ccc(C(C)(C)c3ccccc3)cc2)cc1 (stereo not given),41*,-21,25*,5,2,i,26%*,i,-1.3,-14
O=C(CNC(=O)c1ccc(Cl)c([N+](=O)[O-])c1)OC1CCCCC1=O (stereo not given),0,19,i,-3,-1,i,nt,nt,nt,nt
CCCOc1ccc(Cn2cnc3ccccc32)cc1,8,13,25*,6,-1,i,17%*,i,-1,-10
C[C@@H]1CN([C@@H](C)CO)C(=O)CCCn2nncc2CO[C@@H]1CN(C)S(=O)(=O)c1ccccc1,1,19,nt,-8,0,nt,nt,nt,nt,nt
CC(=O)c1ccc(OCC(O)CN2CCN(Cc3ccccc3)CC2)cc1 (stereo not given),nt,0,i,nt,-1,i,nt,nt,nt,nt
Cc1cccc(OC(C)C(=O)N2CCCN(C)CC2)c1C (stereo not given),nt,-2,i,nt,-2,i,nt,nt,nt,nt
CCOC(=O)c1ccc(N2CCN(c3ccccc3F)CC2)c(NC(=O)Nc2ccccc2)c1,8,-17,i,48,6,i,nt,nt,nt,nt
NC(=O)c1ccc(Nc2nc(C(N)COCc3ccccc3)cs2)cc1 (stereo not given),2,nt,nt,0,nt,nt,nt,nt,nt,nt
SMILES,TAAR1 agonist,CRFR2-BP antag,ANO1 block,TAAR1 antag,CRFR2-BP ag,TMEM16A act,TMEM16A reconf,TMEM16A Ca cntr,Parental YFP cnt,ClC-1 inh
CC(=O)N1CCSc2ccc(S(=O)(=O)NCCc3ccc(Cl)cc3)cc21,8,-4,100*,27,2,i,34%*,i,-0.86,-11
Nc1nc(F)nc2c1ncn2[C@@H]1O[C@H](CO)[C@@H](O)[C@H]1O,0,19,i,-14,-1,i,nt,nt,nt,nt
CCOC(=O)Cc1csc(SCC(=O)Nc2cccc(C#N)c2)n1,8,0,i,18,-1,i,nt,nt,nt,nt
CC(C)OCCCNc1ncnc2c1[nH]c1ccccc12,8,3,100*,48,0,i,38%*,i,-1.1,-22
O=C(CSc1nnc(-c2ccc(O)cc2)o1)Nc1ccccc1,17,-2,i,-2,1,i,nt,nt,nt,nt
COc1ccccc1NS(=O)(=O)c1cccc(C(=O)NC2CCN(Cc3ccccc3)CC2)c1,nt,-12,100*,nt,1,i,56%*,i,-1,-27
CCn1nc(NS(=O)(=O)c2ccc([N+](=O)[O-])cc2)c2cc3cccc(C)c3nc21,-1,16,25*,-7,-1,i,22%*,i,-0.74,-4
CCc1c(C(=O)Nc2ccc(OC)cc2)[nH]c(C)c1C(C)=O,3,9,25*,13,0,i,i,i,-0.96,-8
COC(=O)c1[nH]c2cc(OC)c(OC)cc2c1/C=N/Nc1ccccc1,5,-9,i,15,0,i,nt,nt,nt,nt
